Reference: ChEMBL document CHEMBL1759963, “Synthesis and biological evaluation of 4-styrylcoumarin derivatives as inhibitors of TNF-α and IL-6 with anti-tubercular activity” (2011)

Assays:
Type in all cases: functional
THP-1 [1] = experiment: Antiinflammatory activity in human THP1 cells assessed as inhibition of LPS-induced IL6 production at 10 uM after 24 hrs by ELISA; conditions: THP-1, 24 h
Method in brief: (§1)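 THP-1 cells grown in RPMI 1640 with 10% FBS, penicillin and streptomycin, then differentiated with PMA. Test compound or vehicle (0.5% DMSO) added and preincubated 30 min at 37 °C. LPS (E. coli 0127:B8) then added and cells incubated 24 h at 37 °C, 5% CO2. Supernatant TNF-α and IL-6 measured by ELISA. Cytotoxicity checked in parallel by CCK-8. Percent inhibition versus control.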

THP-1 [2] = experiment: Antiinflammatory activity in human THP1 cells assessed as inhibition of LPS-induced TNFalpha production at 10 uM after 24 hrs by ELISA; conditions: THP-1, 24 h; method in brief: as §1
[3] = test system: Mycobacterium tuberculosis; experiment: Antitubercular activity against Mycobacterium tuberculosis H37Rv ATCC 27294 at 6.25 ug/ml by microplate alamar blue assay
Method in brief: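 Primary screen against M. tuberculosis H37Rv (ATCC 27294) in BACTEC 12B medium by microplate Alamar Blue assay. Tested at 6.25 µg/mL or molar equivalent of the highest-MW compound in the congener series. Fluorescent compounds instead tested in the BACTEC 460 radiometric system.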

SMILES	inhibition at 10 µM (THP-1 [1]) [%]	inhibition at 10 µM (THP-1 [2]) [%]	inhibition at 6.25 µg/mL [3] [%]
N#Cc1c(/C=C/c2ccccc2Cl)c2cc(Cl)ccc2oc1=O	19	0	–
N#Cc1c(/C=C/c2ccco2)c2cc(Cl)ccc2oc1=O	0	9	63
C=Cc1ccccc1/C=C/c1c(C#N)c(=O)oc2ccc(Cl)cc12	0	52	–
CN(C)c1ccc(/C=C/c2c(C#N)c(=O)oc3ccc(Cl)cc23)cc1	0	33	79
COc1ccc(/C=C/c2c(C#N)c(=O)oc3ccc(Cl)cc23)cc1	–	–	33
N#Cc1c(/C=C/c2ccc(Cl)cc2)c2cc(Cl)ccc2oc1=O	4	0	–
N#Cc1c(/C=C/c2ccc(F)cc2)c2cc(Cl)ccc2oc1=O	61	0	–
N#Cc1c(/C=C/c2cccc(O)c2)c2cc(Cl)ccc2oc1=O	39	23	–
N#Cc1c(/C=C/c2cccc(Cl)c2)c2cc(Cl)ccc2oc1=O	21	0	69
N#Cc1c(/C=C/c2cccc([N+](=O)[O-])c2)c2cc(Cl)ccc2oc1=O	72	0	69
N#Cc1c(/C=C/c2ccccc2)c2cc(Cl)ccc2oc1=O	87	32	55
N#Cc1c(/C=C/c2c[nH]c3ccccc23)c2cc(Cl)ccc2oc1=O	0	31	–
COc1cccc(/C=C/c2c(C#N)c(=O)oc3ccc(Cl)cc23)c1	0	73	31
N#Cc1c(/C=C/c2ccccc2[N+](=O)[O-])c2cc(Cl)ccc2oc1=O	14	0	11
N#Cc1c(/C=C/c2c3ccccc3cc3ccccc23)c2cc(Cl)ccc2oc1=O	–	–	81
N#Cc1c(/C=C/c2cccc(Oc3ccccc3)c2)c2cc(Cl)ccc2oc1=O	11	0	72
COc1ccc(/C=C/c2c(C#N)c(=O)oc3ccc(Cl)cc23)cc1OC	40	0	63
N#Cc1c(/C=C/c2cccc(Br)c2)c2cc(Cl)ccc2oc1=O	2	0	23
COc1cc(/C=C/c2c(C#N)c(=O)oc3ccc(Cl)cc23)cc(OC)c1OC	8	38	87
CSc1ccc(/C=C/c2c(C#N)c(=O)oc3ccc(Cl)cc23)cc1	15	0	–
COc1ccccc1/C=C/c1c(C#N)c(=O)oc2ccc(Cl)cc12	17	19	24
N#Cc1c(/C=C/c2ccc(O)cc2)c2cc(Cl)ccc2oc1=O	73	0	–
